The source made the active and inactive calls.
Key:
[1] = target: T1, Histone-lysine N-methyltransferase SMYD3 (Homo sapiens) (UniProt Q9H7B4); experiment: Binding affinity to recombinant human SMYD3 expressed in Escherichia coli assessed as change in enthalpy at 0.3 mM by isothermal titration calorimetry
T1 sequence (whole entry): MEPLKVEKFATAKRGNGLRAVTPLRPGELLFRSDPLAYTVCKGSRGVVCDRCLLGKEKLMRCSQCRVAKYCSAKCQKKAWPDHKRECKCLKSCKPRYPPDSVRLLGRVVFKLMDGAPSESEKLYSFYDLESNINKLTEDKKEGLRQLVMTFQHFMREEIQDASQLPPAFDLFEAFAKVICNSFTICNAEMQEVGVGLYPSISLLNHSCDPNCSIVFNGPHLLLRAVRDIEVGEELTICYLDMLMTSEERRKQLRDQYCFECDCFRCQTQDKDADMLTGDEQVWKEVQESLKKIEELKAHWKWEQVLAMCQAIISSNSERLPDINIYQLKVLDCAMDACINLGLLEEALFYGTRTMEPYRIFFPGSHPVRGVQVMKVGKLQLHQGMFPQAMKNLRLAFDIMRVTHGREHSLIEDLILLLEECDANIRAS
Outline: (§1)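 Syringe held compound at 0.3 mM in 20 mM HEPES pH 7.4, 150 mM NaCl, 0.005% Tween 20, 2.5% DMSO; eight 4 µL injections at 180 s intervals into SMYD3.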

[2] = target: Histone-lysine N-methyltransferase SETD2 (Homo sapiens) (UniProt Q9BYW2); experiment: Inhibition of SETD2 (unknown origin)
[3] = target: T1, Histone-lysine N-methyltransferase SMYD3 (Homo sapiens); experiment: Binding affinity to recombinant human SMYD3 expressed in Escherichia coli assessed as change in gibbs binding free energy by isothermal titration calorimetry; outline: as §1
[4] = target: T2, Histone-lysine N-methyltransferase SMYD3 (Homo sapiens, UniProt Q9H7B4); experiment: Binding affinity to recombinant human SMYD3 expressed in Escherichia coli at varying 3H SAM substrate concentration of upto 3.5 uM with 10 fold Km concentration by scintillation proximity assay
T2 sequence (Q9H7B4 whole entry): T1 sequence (whole entry)
Outline: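 SPA, 10 nM SMYD3 methylating biotinylated MAP3K2 249–273 peptide with 3H-SAM in 20 mM Tris pH 9, 2.5 mM DTT, 0.01% Triton X-100; 40 min, 23 °C, GuHCl quench.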

[5] = target: Histone-lysine N-methyltransferase ASH1L (Homo sapiens) (UniProt Q9NR48); experiment: Inhibition of ASH1L (unknown origin)
[6] = target: RNA 5'-monophosphate methyltransferase (Homo sapiens) (UniProt Q7Z5W3); experiment: Inhibition of BCDIN3D (unknown origin)
[7] = target: DNA (cytosine-5)-methyltransferase 1 (Homo sapiens) (UniProt P26358); experiment: Inhibition of DNMT1 (unknown origin)
[8] = target: Histone-lysine N-methyltransferase EHMT2 (Homo sapiens) (UniProt Q96KQ7); experiment: Inhibition of G9a (unknown origin)
[9] = target: METTL3/METTL14 (Homo sapiens) (UniProt Q86U44+Q9HCE5); experiment: Inhibition of METTL3/METTL14 (unknown origin); type: protein-complex assay
[10] = target: Histone-lysine N-methyltransferase 2A (Homo sapiens) (UniProt Q03164); experiment: Inhibition of MLL1 (unknown origin)
[11] = target: Histone-lysine N-methyltransferase 2C (Homo sapiens) (UniProt Q8NEZ4); experiment: Inhibition of MLL3 (unknown origin)
[12] = target: Histone-lysine N-methyltransferase NSD2 (Homo sapiens) (UniProt O96028); experiment: Inhibition of NSD2 (unknown origin)
[13] = target: Histone-lysine N-methyltransferase PRDM9 (Homo sapiens) (UniProt Q9NQV7); experiment: Inhibition of PRDM9 (unknown origin)
[14] = target: Protein arginine N-methyltransferase 1 (Homo sapiens) (UniProt Q99873); experiment: Inhibition of PRMT1 (unknown origin)
[15] = target: Protein arginine N-methyltransferase 3 (Homo sapiens) (UniProt O60678); experiment: Inhibition of PRMT3 (unknown origin)
[16] = target: Protein arginine N-methyltransferase 8 (Homo sapiens) (UniProt Q9NR22); experiment: Inhibition of PRMT8 (unknown origin)
[17] = target: N-lysine methyltransferase KMT5A (Homo sapiens) (UniProt Q9NQR1); experiment: Inhibition of SETD8 (unknown origin)
[18] = target: N-lysine methyltransferase SMYD2 (Homo sapiens) (UniProt Q9NRG4); experiment: Inhibition of SMYD2 (unknown origin)
[19] = target: Histone-lysine N-methyltransferase SUV39H1 (Homo sapiens) (UniProt O43463); experiment: Inhibition of SUV39H1 (unknown origin)
[20] = target: Aurora kinase A (Homo sapiens, UniProt O14965); experiment: Inhibition of Aurora A (unknown origin) by HTRF assay
[21] = target: Vascular endothelial growth factor receptor 3 (Homo sapiens, UniProt P35916); experiment: Inhibition of FLT4 (unknown origin)
[22] = target: Glycogen synthase kinase-3 beta (Homo sapiens, UniProt P49841); experiment: Inhibition of GSK-3-beta (unknown origin) by HTRF assay
[23] = target: Phosphatidylinositol 5-phosphate 4-kinase type-2 alpha (Homo sapiens, UniProt P48426); experiment: Inhibition of human PIP4K2A
[24] = target: Interleukin-1 receptor-associated kinase 4 (Homo sapiens, UniProt Q9NWZ3); experiment: Inhibition of IRAK4 (unknown origin) in BGG-buffer in presence of ATP
[25] = target: Vascular endothelial growth factor receptor 2 (Homo sapiens, UniProt P35968); experiment: Inhibition of KDR (unknown origin) by HTRF assay
[26] = target: Mitogen-activated protein kinase kinase kinase kinase 1 (Homo sapiens, UniProt Q92918); experiment: Inhibition of MAP4K1 (unknown origin) by competition binding assay
[27] = target: MAP kinase-interacting serine/threonine-protein kinase 1 (Homo sapiens, UniProt Q9BUB5); experiment: Inhibition of MKNK1 (unknown origin) in presence of ATP
[28] = target: Serine/threonine-protein kinase 4 (Homo sapiens, UniProt Q13043); experiment: Inhibition of MST1 (unknown origin)
[29] = target: Serine/threonine-protein kinase TBK1 (Homo sapiens, UniProt Q9UHD2); experiment: Inhibition of TBK1 (unknown origin) in presence of ATP by HTRF assay
[30] = test system: HaCaT; experiment: Antiproliferative activity against human HaCaT cells assessed as inhibition of cell viability measured for 3 to 5 days by alamar blue staining based assay; type: functional
[31] = test system: HGC-27; experiment: Antiproliferative activity against human HGC-27 cells assessed as inhibition of cell viability measured for 3 to 5 days by alamar blue staining based assay; type: functional
[32] = test system: Hs-578T; experiment: Antiproliferative activity against human Hs-578T cells assessed as inhibition of cell viability measured for 3 to 5 days by alamar blue staining based assay; type: functional
[33] = test system: HT-29; experiment: Antiproliferative activity against human HT-29 cells assessed as inhibition of cell viability measured for 3 to 5 days by alamar blue staining based assay; type: functional
[34] = test system: KYSE-30; experiment: Antiproliferative activity against human KYSE-30 cells assessed as inhibition of cell viability measured for 3 to 5 days by alamar blue staining based assay; type: functional
[35] = target: T1, Histone-lysine N-methyltransferase SMYD3 (Homo sapiens); conditions: dose 120.0 µM

Aurora kinase A, sequence (O14965 whole entry): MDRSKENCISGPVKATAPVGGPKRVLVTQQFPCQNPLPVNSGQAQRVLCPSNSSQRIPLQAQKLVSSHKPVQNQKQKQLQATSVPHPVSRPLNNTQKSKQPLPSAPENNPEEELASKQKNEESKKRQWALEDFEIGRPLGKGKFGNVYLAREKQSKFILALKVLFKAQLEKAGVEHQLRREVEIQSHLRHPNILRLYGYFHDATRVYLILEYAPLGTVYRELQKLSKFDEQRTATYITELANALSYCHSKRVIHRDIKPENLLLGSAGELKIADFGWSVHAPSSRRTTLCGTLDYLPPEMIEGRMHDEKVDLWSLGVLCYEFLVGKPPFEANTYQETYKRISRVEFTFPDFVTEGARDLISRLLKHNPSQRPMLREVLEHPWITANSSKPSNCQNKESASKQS
Glycogen synthase kinase-3 beta, sequence (P49841 whole entry): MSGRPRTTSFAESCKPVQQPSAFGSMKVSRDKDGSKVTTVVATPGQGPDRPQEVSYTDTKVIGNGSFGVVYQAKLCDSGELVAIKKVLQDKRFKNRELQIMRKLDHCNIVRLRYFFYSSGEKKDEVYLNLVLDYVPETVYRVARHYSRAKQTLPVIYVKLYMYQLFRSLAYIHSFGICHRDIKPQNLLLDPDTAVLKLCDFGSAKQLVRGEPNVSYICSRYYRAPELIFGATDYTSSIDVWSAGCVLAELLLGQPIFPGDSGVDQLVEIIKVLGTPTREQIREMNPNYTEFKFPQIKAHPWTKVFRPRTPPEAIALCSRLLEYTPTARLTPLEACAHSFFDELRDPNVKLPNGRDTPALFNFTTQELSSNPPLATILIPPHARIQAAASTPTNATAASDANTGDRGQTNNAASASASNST
Histone-lysine N-methyltransferase SETD2 (Homo sapiens), sequence (Q9BYW2 whole entry): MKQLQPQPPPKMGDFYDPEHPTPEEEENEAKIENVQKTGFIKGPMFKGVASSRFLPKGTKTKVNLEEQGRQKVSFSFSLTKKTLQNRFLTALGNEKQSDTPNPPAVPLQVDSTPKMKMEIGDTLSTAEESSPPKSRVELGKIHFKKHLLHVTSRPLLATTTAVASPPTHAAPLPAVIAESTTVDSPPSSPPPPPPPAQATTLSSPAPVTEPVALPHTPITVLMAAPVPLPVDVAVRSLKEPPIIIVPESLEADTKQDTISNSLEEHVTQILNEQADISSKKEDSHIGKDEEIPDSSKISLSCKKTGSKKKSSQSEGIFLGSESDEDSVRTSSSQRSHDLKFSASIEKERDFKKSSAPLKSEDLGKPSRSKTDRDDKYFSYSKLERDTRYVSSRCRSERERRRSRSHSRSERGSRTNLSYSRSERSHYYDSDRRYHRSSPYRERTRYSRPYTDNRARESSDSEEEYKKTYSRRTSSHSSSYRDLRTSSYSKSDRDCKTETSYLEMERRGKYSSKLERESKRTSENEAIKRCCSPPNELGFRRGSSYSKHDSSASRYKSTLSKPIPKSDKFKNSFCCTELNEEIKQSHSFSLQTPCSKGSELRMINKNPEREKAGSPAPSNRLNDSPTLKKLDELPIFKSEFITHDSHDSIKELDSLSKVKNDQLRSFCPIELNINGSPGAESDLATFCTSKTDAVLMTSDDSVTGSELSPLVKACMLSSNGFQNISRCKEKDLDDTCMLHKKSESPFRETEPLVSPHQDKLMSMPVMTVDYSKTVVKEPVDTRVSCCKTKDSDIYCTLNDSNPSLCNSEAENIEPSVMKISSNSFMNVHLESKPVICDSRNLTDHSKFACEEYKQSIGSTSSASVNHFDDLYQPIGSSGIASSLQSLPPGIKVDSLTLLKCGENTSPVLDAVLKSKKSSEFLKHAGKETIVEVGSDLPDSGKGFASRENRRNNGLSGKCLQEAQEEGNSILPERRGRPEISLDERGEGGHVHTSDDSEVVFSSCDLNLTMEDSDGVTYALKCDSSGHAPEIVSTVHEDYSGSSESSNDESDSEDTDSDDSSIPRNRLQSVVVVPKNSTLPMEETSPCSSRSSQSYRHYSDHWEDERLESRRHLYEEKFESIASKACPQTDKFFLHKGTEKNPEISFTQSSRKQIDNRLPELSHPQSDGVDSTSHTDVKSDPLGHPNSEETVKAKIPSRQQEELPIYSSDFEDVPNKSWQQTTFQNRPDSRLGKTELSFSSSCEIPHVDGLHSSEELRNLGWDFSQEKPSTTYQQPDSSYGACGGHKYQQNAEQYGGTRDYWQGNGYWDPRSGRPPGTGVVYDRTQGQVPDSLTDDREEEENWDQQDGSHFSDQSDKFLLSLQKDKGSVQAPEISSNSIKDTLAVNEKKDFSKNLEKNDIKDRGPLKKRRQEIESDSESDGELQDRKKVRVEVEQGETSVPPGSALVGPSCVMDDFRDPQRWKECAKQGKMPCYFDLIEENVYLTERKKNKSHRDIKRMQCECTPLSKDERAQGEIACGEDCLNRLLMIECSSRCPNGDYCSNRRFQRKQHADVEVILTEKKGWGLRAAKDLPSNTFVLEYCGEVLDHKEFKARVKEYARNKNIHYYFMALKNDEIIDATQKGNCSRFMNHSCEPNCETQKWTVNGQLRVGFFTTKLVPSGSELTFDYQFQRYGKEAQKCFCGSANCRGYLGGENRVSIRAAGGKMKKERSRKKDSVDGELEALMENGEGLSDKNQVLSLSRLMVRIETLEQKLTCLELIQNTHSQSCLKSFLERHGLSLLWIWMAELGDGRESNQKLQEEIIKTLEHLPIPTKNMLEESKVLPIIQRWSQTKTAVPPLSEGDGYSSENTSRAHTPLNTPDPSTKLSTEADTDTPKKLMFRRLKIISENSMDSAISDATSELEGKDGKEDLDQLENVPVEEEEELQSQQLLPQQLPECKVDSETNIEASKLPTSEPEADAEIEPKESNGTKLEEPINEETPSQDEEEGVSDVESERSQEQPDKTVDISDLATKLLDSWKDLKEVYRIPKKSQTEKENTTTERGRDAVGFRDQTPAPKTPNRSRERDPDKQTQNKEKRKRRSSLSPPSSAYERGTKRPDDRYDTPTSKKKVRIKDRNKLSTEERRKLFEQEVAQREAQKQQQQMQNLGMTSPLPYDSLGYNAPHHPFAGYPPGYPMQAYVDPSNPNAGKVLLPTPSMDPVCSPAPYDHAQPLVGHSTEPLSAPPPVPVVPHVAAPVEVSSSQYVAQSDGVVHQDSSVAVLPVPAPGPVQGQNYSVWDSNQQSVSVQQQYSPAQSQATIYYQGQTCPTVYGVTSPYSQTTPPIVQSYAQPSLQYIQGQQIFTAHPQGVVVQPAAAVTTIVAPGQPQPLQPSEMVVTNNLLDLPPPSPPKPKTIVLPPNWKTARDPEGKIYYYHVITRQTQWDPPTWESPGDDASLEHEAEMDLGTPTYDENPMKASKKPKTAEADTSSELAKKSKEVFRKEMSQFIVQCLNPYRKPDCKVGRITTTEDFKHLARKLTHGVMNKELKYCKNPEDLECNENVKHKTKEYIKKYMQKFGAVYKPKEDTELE
Serine/threonine-protein kinase 4, sequence (Q13043 whole entry): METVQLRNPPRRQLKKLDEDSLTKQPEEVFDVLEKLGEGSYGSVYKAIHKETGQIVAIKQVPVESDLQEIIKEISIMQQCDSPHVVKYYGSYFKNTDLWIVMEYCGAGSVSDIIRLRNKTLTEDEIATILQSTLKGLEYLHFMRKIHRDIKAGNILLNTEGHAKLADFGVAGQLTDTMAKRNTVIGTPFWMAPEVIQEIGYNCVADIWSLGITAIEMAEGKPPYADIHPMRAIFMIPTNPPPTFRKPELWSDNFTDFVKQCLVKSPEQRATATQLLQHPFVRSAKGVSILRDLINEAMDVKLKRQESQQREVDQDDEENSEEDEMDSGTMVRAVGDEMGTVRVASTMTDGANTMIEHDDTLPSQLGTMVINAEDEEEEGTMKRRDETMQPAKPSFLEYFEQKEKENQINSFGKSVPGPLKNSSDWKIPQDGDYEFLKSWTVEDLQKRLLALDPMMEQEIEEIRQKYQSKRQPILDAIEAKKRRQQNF
Serine/threonine-protein kinase TBK1, sequence (Q9UHD2 whole entry): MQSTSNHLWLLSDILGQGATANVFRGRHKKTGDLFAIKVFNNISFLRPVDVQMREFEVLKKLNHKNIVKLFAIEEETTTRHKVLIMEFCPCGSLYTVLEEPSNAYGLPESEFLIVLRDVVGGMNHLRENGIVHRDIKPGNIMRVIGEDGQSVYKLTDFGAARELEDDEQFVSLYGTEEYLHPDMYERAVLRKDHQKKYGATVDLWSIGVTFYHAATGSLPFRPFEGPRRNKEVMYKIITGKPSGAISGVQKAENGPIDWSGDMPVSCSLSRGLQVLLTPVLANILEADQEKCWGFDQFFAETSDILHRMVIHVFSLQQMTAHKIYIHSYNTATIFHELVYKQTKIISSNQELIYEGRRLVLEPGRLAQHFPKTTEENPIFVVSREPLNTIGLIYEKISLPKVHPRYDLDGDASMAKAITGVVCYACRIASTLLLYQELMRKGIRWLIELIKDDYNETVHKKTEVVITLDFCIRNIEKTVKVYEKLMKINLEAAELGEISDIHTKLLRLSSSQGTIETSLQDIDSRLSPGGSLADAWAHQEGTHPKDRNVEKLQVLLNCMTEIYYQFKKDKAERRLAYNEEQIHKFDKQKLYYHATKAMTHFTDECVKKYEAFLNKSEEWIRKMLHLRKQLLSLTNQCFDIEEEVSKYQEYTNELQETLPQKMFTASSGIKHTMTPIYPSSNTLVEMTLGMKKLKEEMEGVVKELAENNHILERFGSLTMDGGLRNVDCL
Phosphatidylinositol 5-phosphate 4-kinase type-2 alpha, sequence (P48426 whole entry): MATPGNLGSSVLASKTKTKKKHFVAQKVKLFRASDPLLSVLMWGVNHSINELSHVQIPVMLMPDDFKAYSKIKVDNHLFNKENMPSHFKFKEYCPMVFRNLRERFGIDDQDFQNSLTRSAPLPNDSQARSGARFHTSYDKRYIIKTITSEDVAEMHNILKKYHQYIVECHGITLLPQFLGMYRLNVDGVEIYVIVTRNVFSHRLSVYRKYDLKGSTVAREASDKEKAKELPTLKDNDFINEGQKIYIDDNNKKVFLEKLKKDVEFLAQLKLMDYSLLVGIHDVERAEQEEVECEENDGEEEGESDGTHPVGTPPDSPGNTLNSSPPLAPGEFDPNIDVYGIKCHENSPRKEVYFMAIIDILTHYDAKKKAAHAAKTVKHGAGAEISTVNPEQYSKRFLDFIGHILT

C[C@H]1CC(=O)Nc2cc(C(=O)NCCC3CC3)ccc2N1C(=O)N1CC2CC2C1 (stereo not given in full)
> 20 µM: IC50 [20] | IC50 [21] | IC50 [22] | IC50 [23] | IC50 [24] | IC50 [25] | IC50 [26] | IC50 [27] | IC50 [28] | IC50 [29]
> 10 µM: IC50 [30] | IC50 [31] | IC50 [32] | IC50 [33] | IC50 [34]
Not Active: IC50 [4]
8.34 K: deltaTm [35]
-4.2 kcal/mol: deltaH [1]
-9.2 kcal/mol: deltaG [3]
inactive: inhibition [2] | inhibition [5] | inhibition [6] | inhibition [7] | inhibition [8] | inhibition [9] | inhibition [10] | inhibition [11] | inhibition [12] | inhibition [13] | inhibition [14] | inhibition [15] | inhibition [16] | inhibition [17] | inhibition [18] | inhibition [19]

Source: ChEMBL document CHEMBL5661986, “Discovery of the SMYD3 Inhibitor BAY-6035 Using Thermal Shift Assay (TSA)-Based High-Throughput Screening” (SLAS Discov, 2021)
